# Measured values published in ChEMBL document CHEMBL1165954, “Synthesis and in vitro antiprotozoal evaluation of substituted phenalenone analogues” (Bioorg Med Chem, 2010).
# Tests used:
# [1] = Cytotoxicity against human MCF7 cells assessed as growth inhibition at 10 uM after 72 hrs by MTT assay; type: cell-based
# In short: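 MCF-7 cells in DMEM with 10% FBS, plated at 10,000 cells/well. After 72 h, MTT was added at 0.5 mg/mL final for 3 h at 37 °C. Formazan was dissolved in SDS–HCl (20% SDS, 0.02 M HCl) and absorbance read at 570 nm.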
# [2] = system: Leishmania donovani; test: Antiprotozoal activity against promastigotes of Leishmania donovani MHOM/IN/90/GE1F8R after 72 hrs by alamar blue assay; type: functional, organism-based
# In short: (§1)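 Log-phase promastigotes at 10^6/well in phenol-red-free RPMI 1640. Serum was heat-inactivated FBS at 20% for L. donovani and 10% for L. amazonensis. Cells were exposed to compound serial dilutions with 10% Alamar Blue at 26 °C for 72 h and read at 570 nm with a 630 nm reference. IC50 was taken by linear regression with 95% confidence limits. Three experiments were run in duplicate and analysed by paired two-tailed t-test.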
# [3] = system: Trypanosoma cruzi; test: Antiprotozoal activity against epimastigotes of Trypanosoma cruzi Y by alamar blue assay; type: functional, organism-based
# In short: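 Y-strain epimastigotes grown at 28 °C in LIT medium with 10% (v/v) heat-inactivated FBS. Growth inhibition was measured by the same Alamar Blue colorimetric method used for Leishmania promastigotes.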
# [4] = system: Leishmania amazonensis; test: Antiprotozoal activity against promastigotes of Leishmania amazonensis MHOM/ BR/77/LTB0016 after 72 hrs by alamar blue assay; type: functional, organism-based; settings: MHOM/ BR/77/LTB0016, 72 h; in short: as §1
SMILES,IC50 [3] [µg/mL],"inhibition at 72 h, 10 µM [1] [%]",IC50 [2] [µg/mL],IC50 [4] [µg/mL]
N#Cc1ccc2cccc3c2c1C(=O)C=C3,> 100,44,1.02,3.73
O=C1C=Cc2cccc3ccc(-c4ccccn4)c1c23,> 100,0,> 100,53.2
OC1(c2ccccn2)C=Cc2cccc3ccc(-c4ccccn4)c1c23 (configuration not stated),> 100,0,> 100,> 100
O=C1C=Cc2cccc3ccc(-c4ccco4)c1c23,> 100,14,> 100,8.39
O=C1C(O)=Cc2cccc3ccc(-c4ccc(O)cc4)c1c23,> 100,23,> 100,> 100
O=C1C=Cc2cccc3cccc1c23 [PERINAPHTHENONE],2.62,0,65.1,27.3
Oc1ccc2cccc3c2c1C(c1ccco1)C=C3 (configuration not stated),> 100,,> 100,> 100
O=C1C=Cc2cccc3ccc(-c4cccs4)c1c23,> 100,4,> 100,14.5
O=C1C(O)=Cc2cccc3ccc(-c4ccccc4)c1c23,> 100,22,> 100,> 100
Cc1cccc(C)c1-c1ccc2cccc3c2c1C(=O)C=C3,49.8,1,27.8,42.8
COC1c2cccc3ccc(-c4ccccc4)c(c23)C(=O)C1O (configuration not stated),> 100,17,> 100,> 100

# Second part, led by results:
IC50 [3] [µg/mL],SMILES,"inhibition at 72 h, 10 µM [1] [%]",IC50 [2] [µg/mL],IC50 [4] [µg/mL]
> 100,COc1ccc(-c2ccc3cccc4c3c2C(=O)C(O)C4O)cc1 (configuration not stated),,> 100,> 100
> 100,COc1ccc(C2=CC(=O)c3cccc4cccc2c34)cc1,2,> 100,> 100
> 100,COc1ccc(-c2ccc3cccc4c3c2C(=O)C(O)=C4)cc1,19,> 100,> 100
> 100,O=C1C=Cc2cccc3ccc(-c4ccccc4)c1c23,5,> 100,> 100
48.3,COC1=Cc2cccc3ccc(-c4ccccc4)c(c23)C1=O,14,29.9,9.04
> 100,COC1=Cc2cccc3ccc(-c4ccc(OC)cc4)c(c23)C1=O,15,> 100,> 100
> 100,O=C1C(O)=Cc2c(-c3ccc(O)cc3)ccc3cccc1c23,12,> 100,> 100
> 100,O=C1C(O)=Cc2c(-c3ccccc3)ccc3cccc1c23,19,> 100,> 100
> 100,COc1ccc(-c2ccc3cccc4c3c2C(=O)C=C4)cc1,13,> 100,0.83
11.4,COc1ccc(-c2ccc3cccc4c3c2C=CC4=O)cc1,17,> 100,4.43
